Source: ChEMBL document CHEMBL3124905, “Isothiocoumarin-3-carboxylic acid derivatives: synthesis, anticancer and antitrypanosomal activity evaluation” (Eur J Med Chem, 2014)

Key:
Type in all cases: functional
[1] = tested on: NCI-H460; experiment: Anticancer activity against human NCI-H460 cells assessed as cell growth at 100 uM after 48 hrs by SRB assay; details: NCI-H460, 48 h, read-out: Activity
In short: (§1)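 NCI one-dose primary screen on a three-line panel (breast MCF7, lung NCI-H460, CNS SF-268). Cells were inoculated and preincubated 24–48 h, then exposed to a single concentration of 10−4 M for 48 h. The endpoint was sulforhodamine B protein staining, and results are expressed as percent growth relative to untreated control cells. Negative values denote cytotoxicity.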

[2] = tested on: MCF7; experiment: Anticancer activity against human MCF7 cells assessed as cell growth at 100 uM after 48 hrs by SRB assay; details: MCF7, 48 h, read-out: Activity; in short: as §1
[3] = tested on: SF-268; experiment: Anticancer activity against human SF268 cells assessed as cell growth at 100 uM after 48 hrs by SRB assay; details: SF-268, 48 h, read-out: Activity; in short: as §1
[4] = tested on: Trypanosoma brucei brucei; experiment: Antitrypanosomal activity against bloodstream form of Trypanosoma brucei brucei strain 90-13 assessed as inhibition of parasite growth at 10 ug/ml after 72 hrs by resazurin reduction test; details: strain 90-13, 72 h
In short: (§2)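 Trypanosoma brucei brucei 90-13 bloodstream forms, grown in HMI9 with 10% FCS at 37 °C under 5% CO2. Log-phase parasites were seeded at 10^5 cells/mL with or without inhibitor, with stocks prepared in DMSO. After 72 h, resazurin was added and fluorescence was read at 530/590 nm after a further 4 h. Percent growth inhibition was calculated versus drug-free parasites, with DMSO as control.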

[5] = tested on: Trypanosoma brucei brucei; experiment: Antitrypanosomal activity against bloodstream form of Trypanosoma brucei brucei strain 90-13 assessed as inhibition of parasite growth at 1 ug/ml after 72 hrs by resazurin reduction test; details: strain 90-13, 72 h; in short: as §2

SMILES: O=C(Nc1nccs1)c1cc2ccccc2c(=O)s1
- growth at 100 µM [1]: 93%
- growth at 100 µM [2]: 91%
- growth at 100 µM [3]: 90%

SMILES: O=C(O)CNC(=O)c1cc2ccccc2c(=O)s1
- inhibition at 10 µg/mL [4]: 0.18%
- inhibition at 1 µg/mL [5]: 10.8%

SMILES: COc1ccc2cc(C(=O)NCC(=O)O)sc(=O)c2c1OC
- growth at 100 µM [1]: 109%
- growth at 100 µM [2]: 109%
- growth at 100 µM [3]: 112%

SMILES: COc1ccc2cc(C(=O)Nc3cc(C)on3)sc(=O)c2c1OC
- inhibition at 10 µg/mL [4]: 3.93%
- growth at 100 µM [1]: 70%
- growth at 100 µM [2]: 52%
- growth at 100 µM [3]: 51%
- inhibition at 1 µg/mL [5]: 12.2%

SMILES: O=C(O)c1cc2ccccc2c(=O)s1
- inhibition at 10 µg/mL [4]: 0.05%
- inhibition at 1 µg/mL [5]: 16.8%
